Drawing on PubChem BioAssay AID504392 (Broad Institute, 2011), this text covers outcome for 20 compounds.

Calls of active or inactive are those of the source.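 How the source made its calls: active means fitted curve rising past 10% caspase activation at or below the top valid dose; inactive means activity opposite to the expected rise, or the rest.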

The assay in a line: apoptosis induction in mouse embryonic fibroblasts – cell-based, wild-type MEF, caspase luminescence, dry powder, set 2, counter-screen for Bcl2-A1 inhibitor project, dose response (AID 504392). The essentials:
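Material: unprimed wild-type MEF cells; amount: 2500 cells per well; read-out basis: caspase activation; doses: pin-transferred compound; medium: RPMI-1640 growth medium with 10% FBS; timing: 3 h compound at 37 °C, 1 h reagent at RT; signal: CaspaseGlo luminescence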
On the technique in general: Counterscreens check selectivity or assay interference.

Turning to `Cc1ccc(Sc2cc(=O)n(C)c3ccccc23)cc1`, the result was inactive.

Consider `O=c1oc2ccccc2c(Cl)c1[N+](=O)[O-]`, for which the result was inactive.

On to `O=c1oc2ccccc2c(Sc2ccccc2)c1[N+](=O)[O-]`, for which the result was inactive.

For the compound `Cc1ccc(Nc2c([N+](=O)[O-])c(=O)oc3ccccc23)cc1`, the result was inactive.

For the compound `Cn1c(=O)c([N+](=O)[O-])c(Cl)c2ccccc21`, the call was inactive.

With `CCSc1c([N+](=O)[O-])c(=O)oc2ccccc12`, the call was inactive.

With `CN1C(=O)C(C)(C)N(Cc2ccccc2)c2ccccc21`, the outcome was inactive.

On to `O=c1oc2ccccc2c(Nc2cc(Cl)cc(Cl)c2)c1[N+](=O)[O-]`, for which the compound was classed as inactive.

`Cn1c(=O)c([N+](=O)[O-])c(Nc2ccc(Cl)cc2)c2ccccc21`: the result was inactive.

On to `Cc1ccc(Sc2c([N+](=O)[O-])c(=O)oc3ccccc23)cc1`, for which the result was inactive.

For `CCOC(=O)N1CCN(c2c([N+](=O)[O-])c(=O)n(C)c3ccccc23)CC1`, the compound was classed as inactive.

As for `Cn1c(=O)c([N+](=O)[O-])c(Oc2ccccc2)c2ccccc21`, the result was inactive.

For `Cn1c(=O)c([N+](=O)[O-])c(-n2cnc3ccccc32)c2ccccc21`, the call was inactive.

Take `CCOCCCNc1c([N+](=O)[O-])c(=O)n(C)c2ccccc12`: the outcome was inactive.

Consider `Cc1ccc(Sc2c([N+](=O)[O-])c(=O)n(C)c3ccccc23)cc1`, for which the compound was classed as inactive.

On to `O=c1oc2ccccc2c(N2CCCCC2)c1[N+](=O)[O-]`, for which the compound was classed as inactive.

Consider `Cc1ccc(Sc2c([N+](=O)[O-])cnc3ccccc23)cc1`, for which the outcome was inactive.

Regarding `Cc1ccc(Nc2c([N+](=O)[O-])c(=O)n(C)c3ccccc23)cc1`, the result was inactive.

For the compound `O=[N+]([O-])c1cnc2ccccc2c1Sc1ccccc1`, the call was inactive.

With `O=C(Oc1cccc(/C=N/Nc2nc(Nc3ccccc3)nc(N3CCOCC3)n2)c1)c1ccco1`, the call was inactive.
